Source: ChEMBL document CHEMBL3627637, “Phenylalanine and Phenylglycine Analogues as Arginine Mimetics in Dengue Protease Inhibitors” (J Med Chem, 2015)
The source made the active and inactive calls. No cut-off for these calls is given here. Non-standard residues stand in square brackets, D forms with d. Residues, ends and D or L forms follow the SMILES beside them. *: point of attachment. Phe(4-guanidino) = N=C(N)Nc1ccc(C[C@H](N)C(=O)O)cc1; Phe(3-CN) = N#Cc1cccc(C[C@H](N)C(=O)O)c1; Phe(4-CN) = N#Cc1ccc(C[C@H](N)C(=O)O)cc1; Phe(4-NH2) = Nc1ccc(C[C@H](N)C(=O)O)cc1; Hydrocinnamoyl = O=C(CCc1ccccc1)*; 3Pal = N[C@@H](Cc1cccnc1)C(=O)O; 4Pal = N[C@@H](Cc1ccncc1)C(=O)O; Phg = N[C@H](C(=O)O)c1ccccc1; Bz = O=C(c1ccccc1)*

Legend:
Trypsin = Trypsin (Homo sapiens, UniProt P07477+P07478+P35030); test: Inhibition of trypsin (unknown origin) at 50 uM preincubated with protein for 15 mins followed by boc-Val-Pro-Arg-AMC substrate addition measured by continuous fluorometric analysis; type: protein assay
How it was run: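 Trypsin (1 nM) was preincubated 15 min with inhibitor (50 μM final) in 50 mM Tris-HCl pH 7.5, 150 mM NaCl, 0.05% Tween 20. boc-Val-Pro-Arg-AMC (50 μM final) was added. Continuous fluorescence at ex 355/em 460 nm; rate compared with an uninhibited control. Triplicate.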

dengue virus type 2 [1] = test: Inhibition of Dengue virus (serotype 2) NS2B-NS3 protease at 50 uM preincubated with protein for 15 mins followed by Abz-Nle-Lys-Arg-Arg-Ser-3-(NO2)Tyr substrate addition measured by continuous fluorometric analysis
How it was run: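 Continuous FRET assay in 50 mM Tris-HCl pH 9.0, 10% ethylene glycol, 0.0016% Brij 58. DENV2 protease (100 nM) was preincubated 15 min with inhibitor (50 μM final), then Abz-Nle-Lys-Arg-Arg-Ser-3-(NO2)Tyr (50 μM final; Km 105 μM) was added. Read at ex 320/em 405 nm as slope over 15 min, relative to an uninhibited control. Triplicate.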

[2] = target: Genome polyprotein (West Nile virus) (UniProt P06935); test: Inhibition of West Nile virus NS2B-NS3 protease at 50 uM preincubated with protein for 15 mins followed by Abz-Gly-Leu-Lys-Arg-Gly-Gly-3-(NO2)-Tyr substrate addition measured by continuous fluorometric analysis
How it was run: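 WNV NS2B-NS3pro (150 nM) was preincubated 15 min with inhibitor (50 μM final) in 50 mM Tris-HCl pH 9.0, 10% ethylene glycol, 0.0016% Brij 58. Abz-Gly-Leu-Lys-Arg-Gly-Gly-3-(NO2)-Tyr (50 μM; Km 212 μM) started the reaction. Continuous read at ex 320/em 405 nm for 15 min against an uninhibited control. Triplicate.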

[3] = Inhibition of Dengue virus (serotype 2) NS2B-NS3 protease preincubated with protein for 15 mins followed by Abz-Nle-Lys-Arg-Arg-Ser-3-(NO2)Tyr substrate addition measured by continuous fluorometric analysis; parameters: species or system dengue virus type 2
How it was run: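 DENV2 protease (100 nM) in Tris-HCl pH 9.0/ethylene glycol/Brij 58 buffer, preincubated 15 min with inhibitor, then 50 μM FRET substrate added. Read at ex 320/em 405 nm over 15 min. Done for compounds with ≥70% inhibition, using series of 0–2.5, 0–6 or 0–30 μM, in triplicate, with nonlinear fitting. Ki came from substrate at 50–200 μM via Cheng–Prusoff.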

Prothrombin = Prothrombin (Homo sapiens, UniProt P00734); test: Inhibition of human thrombin at 25 uM preincubated with protein for 15 mins followed by boc-Val-Pro-Arg-AMC substrate addition measured after 10 mins by continuous fluorometric analysis
[4] = Permeability of the compound at 200 uM incubated for 5 hrs by PAMPA; type: physicochemical
How it was run: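 PAMPA in PBS: donor wells held 200 μM compound (triplicate) against PBS acceptor, 5 h at room temperature. Donor and acceptor concentrations were quantified by RP-18 HPLC-UV against calibration curves (10–200 μM). Pe and membrane retention were calculated by a literature method. Amiloride, caffeine, famotidine, furosemide and phenytoin served as references.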

[5] = Cytotoxicity against human HuH7 cells at 50 uM incubated for 48 hrs measured by Cell-Titer Glo Luminescent viability Assay; type: cell-based; conditions: huh-7, 48 h
dengue virus type 2 [6] = test: Antiviral activity against wild type Dengue virus (serotype 2) infected in human Huh-7 cells assessed as inhibition of viral replication at 50 uM incubated for 48 hrs measured by Cell-Titer Glo Luminescent viability assay; type: functional; conditions: Huh-7, 48 h
Genome polyprotein = Genome polyprotein (West Nile virus, UniProt P06935); test: Inhibition of West Nile virus NS2B-NS3 protease preincubated with protein for 15 mins followed by Abz-Gly-Leu-Lys-Arg-Gly-Gly-3-(NO2)-Tyr substrate addition measured by continuous fluorometric analysis
How it was run: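 WNV protease (150 nM), 15-min preincubation with inhibitor in pH 9.0 Tris buffer, then 50 μM FRET substrate. Read at ex 320/em 405 nm. Done for compounds with ≥90% single-point inhibition, using graded inhibitor concentrations in triplicate, with the curve fitted.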

[7] = Half life in Sprague-Dawley rat liver microsomes at 100 uM incubated for 30 mins by HPLC analysis; type: ADME
How it was run: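 Pooled male Sprague-Dawley rat liver microsomes (0.2 mg/mL protein) with NADPH (5 mM) in DPBS, preincubated 15 min at 37 °C. Compound (100 μM) was then incubated 30 min at 37 °C. Aliquots at 0, 2, 5, 10, 20 and 30 min were quenched with acetonitrile, iced, and centrifuged. Parent remaining was measured by RP-HPLC-UV peak area versus reference. Testosterone served as activity control.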

Chain of Genome polyprotein (West Nile virus) (P06935 whole entry): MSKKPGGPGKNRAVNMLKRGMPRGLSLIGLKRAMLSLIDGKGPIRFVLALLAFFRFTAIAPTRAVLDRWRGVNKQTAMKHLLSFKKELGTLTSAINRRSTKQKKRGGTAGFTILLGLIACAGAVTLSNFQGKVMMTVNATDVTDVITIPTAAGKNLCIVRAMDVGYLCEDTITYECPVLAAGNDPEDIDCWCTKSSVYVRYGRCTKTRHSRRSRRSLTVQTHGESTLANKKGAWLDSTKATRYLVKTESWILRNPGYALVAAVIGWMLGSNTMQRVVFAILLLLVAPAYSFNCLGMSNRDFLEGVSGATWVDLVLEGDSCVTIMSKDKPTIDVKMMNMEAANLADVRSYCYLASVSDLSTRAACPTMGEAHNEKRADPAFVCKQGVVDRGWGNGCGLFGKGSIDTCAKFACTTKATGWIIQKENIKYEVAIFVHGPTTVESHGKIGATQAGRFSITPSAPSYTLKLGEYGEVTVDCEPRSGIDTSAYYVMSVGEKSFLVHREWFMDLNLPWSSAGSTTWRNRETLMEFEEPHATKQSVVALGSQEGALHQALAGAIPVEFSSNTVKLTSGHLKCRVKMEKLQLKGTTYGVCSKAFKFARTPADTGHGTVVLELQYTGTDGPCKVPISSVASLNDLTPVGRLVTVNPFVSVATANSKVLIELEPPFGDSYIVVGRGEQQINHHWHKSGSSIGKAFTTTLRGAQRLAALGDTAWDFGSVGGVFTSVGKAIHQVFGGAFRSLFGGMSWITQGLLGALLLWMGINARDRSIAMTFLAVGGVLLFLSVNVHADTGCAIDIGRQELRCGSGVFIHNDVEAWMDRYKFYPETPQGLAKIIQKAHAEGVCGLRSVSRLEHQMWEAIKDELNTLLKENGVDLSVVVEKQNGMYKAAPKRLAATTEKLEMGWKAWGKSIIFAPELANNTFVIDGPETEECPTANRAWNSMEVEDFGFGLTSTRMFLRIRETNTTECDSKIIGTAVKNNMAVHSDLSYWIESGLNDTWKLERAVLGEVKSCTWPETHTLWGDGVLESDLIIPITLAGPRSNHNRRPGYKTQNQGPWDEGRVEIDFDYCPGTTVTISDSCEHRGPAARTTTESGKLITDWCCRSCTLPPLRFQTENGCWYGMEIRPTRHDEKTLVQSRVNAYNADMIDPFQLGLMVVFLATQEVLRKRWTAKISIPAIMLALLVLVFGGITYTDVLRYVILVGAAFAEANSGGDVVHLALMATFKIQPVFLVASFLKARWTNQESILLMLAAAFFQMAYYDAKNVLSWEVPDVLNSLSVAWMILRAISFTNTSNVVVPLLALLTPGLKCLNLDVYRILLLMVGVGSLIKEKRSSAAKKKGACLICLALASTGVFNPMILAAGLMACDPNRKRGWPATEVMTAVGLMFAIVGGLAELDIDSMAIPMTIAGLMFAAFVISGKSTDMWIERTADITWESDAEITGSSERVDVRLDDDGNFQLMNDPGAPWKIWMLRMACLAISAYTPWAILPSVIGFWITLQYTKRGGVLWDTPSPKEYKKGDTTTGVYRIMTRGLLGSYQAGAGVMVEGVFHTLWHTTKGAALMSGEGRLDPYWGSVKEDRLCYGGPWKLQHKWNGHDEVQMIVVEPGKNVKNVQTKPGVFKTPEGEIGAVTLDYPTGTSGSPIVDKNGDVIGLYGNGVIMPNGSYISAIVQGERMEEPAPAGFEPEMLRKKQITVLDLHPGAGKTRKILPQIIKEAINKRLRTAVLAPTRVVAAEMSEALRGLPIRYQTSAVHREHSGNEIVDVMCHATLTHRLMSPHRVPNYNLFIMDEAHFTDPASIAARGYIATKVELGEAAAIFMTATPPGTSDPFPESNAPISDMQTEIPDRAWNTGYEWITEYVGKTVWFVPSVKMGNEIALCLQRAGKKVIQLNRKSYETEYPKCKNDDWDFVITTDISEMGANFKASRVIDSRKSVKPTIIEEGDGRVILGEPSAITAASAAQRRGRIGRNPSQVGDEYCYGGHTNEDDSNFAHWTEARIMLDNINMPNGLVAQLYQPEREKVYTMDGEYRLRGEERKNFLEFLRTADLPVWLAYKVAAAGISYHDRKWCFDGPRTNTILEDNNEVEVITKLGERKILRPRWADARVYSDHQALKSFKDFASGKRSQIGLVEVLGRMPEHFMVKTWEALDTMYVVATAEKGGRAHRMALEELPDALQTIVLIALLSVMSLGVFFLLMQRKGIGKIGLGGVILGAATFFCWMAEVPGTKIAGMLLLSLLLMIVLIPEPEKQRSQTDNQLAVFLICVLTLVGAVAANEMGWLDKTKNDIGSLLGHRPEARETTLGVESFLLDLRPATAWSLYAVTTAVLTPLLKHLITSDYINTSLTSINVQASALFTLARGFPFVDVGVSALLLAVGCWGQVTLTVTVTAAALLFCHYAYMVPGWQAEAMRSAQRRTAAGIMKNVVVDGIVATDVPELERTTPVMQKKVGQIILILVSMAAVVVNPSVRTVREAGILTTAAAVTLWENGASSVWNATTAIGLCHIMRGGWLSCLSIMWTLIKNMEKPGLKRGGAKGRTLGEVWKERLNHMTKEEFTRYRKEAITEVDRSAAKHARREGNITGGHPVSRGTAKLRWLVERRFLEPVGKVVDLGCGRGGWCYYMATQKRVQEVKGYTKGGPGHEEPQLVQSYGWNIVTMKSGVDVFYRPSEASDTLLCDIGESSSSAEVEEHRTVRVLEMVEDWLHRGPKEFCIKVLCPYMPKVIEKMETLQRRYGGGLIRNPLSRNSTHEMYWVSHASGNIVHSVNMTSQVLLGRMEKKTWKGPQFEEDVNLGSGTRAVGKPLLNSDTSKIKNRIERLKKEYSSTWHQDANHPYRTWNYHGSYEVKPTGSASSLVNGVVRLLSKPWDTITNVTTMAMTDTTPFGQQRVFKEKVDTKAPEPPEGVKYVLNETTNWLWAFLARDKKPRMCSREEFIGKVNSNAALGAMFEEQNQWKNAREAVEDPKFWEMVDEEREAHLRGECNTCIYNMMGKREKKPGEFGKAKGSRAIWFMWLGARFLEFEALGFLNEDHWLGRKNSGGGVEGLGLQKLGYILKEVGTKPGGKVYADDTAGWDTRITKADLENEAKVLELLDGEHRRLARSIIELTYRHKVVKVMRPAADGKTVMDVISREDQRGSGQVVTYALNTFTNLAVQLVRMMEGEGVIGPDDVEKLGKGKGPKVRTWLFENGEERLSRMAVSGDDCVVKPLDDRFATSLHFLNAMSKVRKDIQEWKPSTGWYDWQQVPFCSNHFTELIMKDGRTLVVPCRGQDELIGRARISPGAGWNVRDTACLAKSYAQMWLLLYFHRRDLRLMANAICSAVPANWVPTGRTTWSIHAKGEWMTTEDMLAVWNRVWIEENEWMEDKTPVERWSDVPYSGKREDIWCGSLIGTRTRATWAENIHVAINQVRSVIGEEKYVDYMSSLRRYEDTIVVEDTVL
Chain of Genome polyprotein (P06935 1371-1501 limits assumed): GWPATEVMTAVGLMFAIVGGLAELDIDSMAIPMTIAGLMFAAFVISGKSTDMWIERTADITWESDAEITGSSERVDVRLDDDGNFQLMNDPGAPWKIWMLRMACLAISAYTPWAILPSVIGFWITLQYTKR
Chain of Genome polyprotein (P06935 1502-2120 limits assumed): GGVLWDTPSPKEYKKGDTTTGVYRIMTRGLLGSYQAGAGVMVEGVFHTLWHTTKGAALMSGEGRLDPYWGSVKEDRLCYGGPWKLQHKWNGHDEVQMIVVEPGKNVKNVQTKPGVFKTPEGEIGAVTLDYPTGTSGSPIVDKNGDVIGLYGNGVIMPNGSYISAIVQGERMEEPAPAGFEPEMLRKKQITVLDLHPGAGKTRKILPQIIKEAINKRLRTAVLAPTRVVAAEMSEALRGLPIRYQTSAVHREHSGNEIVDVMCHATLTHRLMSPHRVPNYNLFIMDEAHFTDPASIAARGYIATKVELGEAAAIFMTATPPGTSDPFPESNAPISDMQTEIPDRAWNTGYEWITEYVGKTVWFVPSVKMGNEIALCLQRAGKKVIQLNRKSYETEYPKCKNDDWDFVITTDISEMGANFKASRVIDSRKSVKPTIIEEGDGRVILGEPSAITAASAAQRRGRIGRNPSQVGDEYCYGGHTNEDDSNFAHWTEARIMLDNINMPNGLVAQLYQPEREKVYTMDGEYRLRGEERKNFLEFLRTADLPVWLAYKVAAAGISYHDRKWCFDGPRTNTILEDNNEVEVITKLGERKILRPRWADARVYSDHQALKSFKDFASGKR

Row | Compound | inhibition (Trypsin) [%] | inhibition (dengue virus type 2 [1]) [%] | inhibition [2] [%] | IC50 [3] [µM] | inhibition (Prothrombin) | permeability [4] | Ki [3] [µM] | Activity [5] | inhibition at 50 µM (dengue virus type 2 [6]) [%] | IC50 (Genome polyprotein) [µM] | half-life at 100 µM [7] [h]
1 | N=C(N)Nc1ccc(C[C@H](NC(=O)c2ccc(C(F)(F)F)cc2)C(=O)N[C@@H](CCCCN)C(=O)N[C@H](C(N)=O)c2ccccc2)cc1 | 12.8 | 100 | 42.2 | 0.69 | inactive | impermeable |  |  |  |  | 
2 | N=C(N)c1cccc(C[C@H](NC(=O)c2ccccc2)C(=O)N[C@@H](CCCCN)C(=O)N[C@H](C(N)=O)c2ccccc2)c1 | 37 | 94 | 39.5 | 3.07 | 71.1% | impermeable |  |  |  |  | 
3 | N=C(N)c1ccc(C[C@H](NC(=O)c2ccccc2)C(=O)N[C@@H](CCCCN)C(=O)N[C@H](C(N)=O)c2ccccc2)cc1 | 17.4 | 100 | 59.1 | 0.44 | 18% | impermeable | 0.232 | Non-toxic | 32.4 |  | 
4 | N=C(N)Nc1ccc(C[C@H](NC(=O)c2ccccc2)C(=O)N[C@@H](CCCCN)C(=O)N[C@H](C(N)=O)c2ccccc2)cc1 (Bz-[Phe(4-guanidino)]-Lys-[Phg]-NH2) | 16.2 | 99.9 | 64.7 | 0.58 | 7.6% | impermeable |  |  |  |  | 
5 | NCCCC[C@H](NC(=O)[C@H](Cc1cccc(N)c1)NC(=O)c1ccccc1)C(=O)N[C@H](C(N)=O)c1ccccc1 | 4.7 | 28.9 | 23.7 |  | inactive |  |  |  |  |  | 
6 | CC(=O)Nc1ccc(C[C@H](NC(=O)c2ccccc2)C(=O)N[C@@H](CCCCN)C(=O)N[C@H](C(N)=O)c2ccccc2)cc1 (Bz-[Phe(4-NH2)](Ac)-Lys-[Phg]-NH2) | 0 | 34.8 | 93.7 |  | 7.4% | impermeable |  |  |  | 3.85 | 
7 | N=C(N)NCCC[C@H](NC(=O)c1ccc(C(F)(F)F)cc1)C(=O)N[C@@H](CCCCN)C(=O)N[C@H](C(N)=O)c1ccccc1 | 11.5 | 98.7 | 85.3 | 1.02 | 7.7% |  |  |  |  |  | 
8 | C[C@]12CC[C@H]3[C@@H](CCC4=CC(=O)CC[C@@]43C)[C@@H]1CC[C@@H]2O [TESTOSTERONE] |  |  |  |  |  |  |  |  |  |  | 1.05
9 | NCCCC[C@H](NC(=O)[C@H](Cc1cccc(CN)c1)NC(=O)c1ccccc1)C(=O)N[C@H](C(N)=O)c1ccccc1 | 11.2 | 82.4 | 68.6 | 11.8 | 5.6% | impermeable |  |  |  |  | 
10 | N=C(N)NCCC[C@H](NC(=O)c1ccccc1)C(=O)N[C@@H](CCCCN)C(=O)N[C@H](C(N)=O)c1ccccc1 (Bz-Arg-Lys-[Phg]-NH2) | 0.5 |  |  |  |  |  |  | Non-toxic | 40.3 |  | 
11 | CC(=N)Nc1ccc(C[C@H](NC(=O)c2ccccc2)C(=O)N[C@@H](CCCCN)C(=O)N[C@H](C(N)=O)c2ccccc2)cc1 | 0 | 76.6 | 34.2 | 12.7 | 7.7% | impermeable |  |  |  |  | 
12 | NCCCC[C@H](NC(=O)[C@H](Cc1cccnc1)NC(=O)c1ccccc1)C(=O)N[C@H](C(N)=O)c1ccccc1 (Bz-[3Pal]-Lys-[Phg]-NH2) | 3.4 | 17.5 | 23.8 |  | 1.8% |  |  |  |  |  | 
13 | N=C(N)c1ccc(C[C@H](NC(=O)c2ccc(C(F)(F)F)cc2)C(=O)N[C@@H](CCCCN)C(=O)N[C@H](C(N)=O)c2ccccc2)cc1 | 43.4 | 99.8 | 69.9 | 0.21 | 50.3% | impermeable | 0.139 | Non-toxic | 38.2 |  | 
14 | N#Cc1cccc(C[C@H](NC(=O)c2ccccc2)C(=O)N[C@@H](CCCCN)C(=O)N[C@H](C(N)=O)c2ccccc2)c1 (Bz-[Phe(3-CN)]-Lys-[Phg]-NH2) | 0 | 29.6 | 15.6 |  | 4% |  |  |  |  |  | 
15 | NCCCC[C@H](NC(=O)[C@H](Cc1ccc(N)cc1)NC(=O)c1ccccc1)C(=O)N[C@H](C(N)=O)c1ccccc1 (Bz-[Phe(4-NH2)]-Lys-[Phg]-NH2) | 0 | 21.1 | 23.8 |  | 2.3% |  |  |  |  |  | 
16 | NCCCC[C@H](NC(=O)[C@H](Cc1ccncc1)NC(=O)c1ccccc1)C(=O)N[C@H](C(N)=O)c1ccccc1 (Bz-[4Pal]-Lys-[Phg]-NH2) | 0 | 12 | 0 |  | 3.8% |  |  |  |  |  | 
17 | N=C(N)NCCC[C@H](NC(=O)CCc1ccccc1)C(=O)N[C@@H](CCCCN)C(=O)N[C@H](C(N)=O)c1ccccc1 (Hydrocinnamoyl-Arg-Lys-[Phg]-NH2) | 2.3 | 95.9 | 45.3 | 2.7 | 2.5% |  |  |  |  |  | 
18 | N=C(N)c1ccc([C@H](NC(=O)c2ccccc2)C(=O)N[C@@H](CCCCN)C(=O)N[C@H](C(N)=O)c2ccccc2)cc1 | 19.2 | 24.8 | 59.5 |  | 5.5% |  |  |  |  |  | 
19 | N#Cc1ccc(C[C@H](NC(=O)c2ccccc2)C(=O)N[C@@H](CCCCN)C(=O)N[C@H](C(N)=O)c2ccccc2)cc1 (Bz-[Phe(4-CN)]-Lys-[Phg]-NH2) | 0.7 | 22 | 4.7 |  | 7.5% |  |  |  |  |  | 
20 | N=C(N)c1cccc(C[C@H](NC(=O)c2ccc(C(F)(F)F)cc2)C(=O)N[C@@H](CCCCN)C(=O)N[C@H](C(N)=O)c2ccccc2)c1 | 27.1 | 95.8 | 76.1 | 5.81 | 66.6% | impermeable |  |  |  |  | 
